Assay [1] deals with Sclerotinia sclerotiorum. The experiment in a line: Antifungal activity against Sclerotinia sclerotiorum assessed as inhibition of microbial growth by microtiter broth dilution method. The format is functional. The gist of the method:
(§1)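 Spore or zoospore suspension, 10 µL, added to wells of a 24-well dish holding 1 mL potato dextrose broth or nutrient broth. Compound dissolved in methanol and tested over 0–100 µg/mL. Plates held at 22–28 °C and read after 2–5 days against an untreated inoculated control. MIC is the lowest concentration with no visible growth.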
For orientation: In broth dilution the organism is exposed to a series of concentrations in liquid medium.

Assay [2] deals with Fusarium oxysporum f. sp. lycopersici. The experiment in a line: Antifungal activity against Fusarium oxysporum f. sp. lycopersici assessed as inhibition of microbial growth by microtiter broth dilution method. It counts as functional. The procedure, abridged: as §1
The test system of assay [3] is Colletotrichum orbiculare. The experiment in a line: Antifungal activity against Colletotrichum orbiculare assessed as inhibition of microbial growth by microtiter broth dilution method. It counts as functional. The gist of the method:
as §1

The test system of assay [4] is Alternaria mali. The experiment in a line: Antifungal activity against Alternaria mali assessed as inhibition of microbial growth by microtiter broth dilution method. It counts as functional. The procedure, abridged:
as §1

Assay [5] deals with Xanthomonas vesicatoria. The experiment in a line: Antibacterial activity against Xanthomonas vesicatoria assessed as inhibition of microbial growth by microtiter broth dilution method. The format is functional. The procedure, abridged: (§2)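 Broth microdilution in 24-well plates. Inoculum of 10⁴ CFU/mL, 10 µL per well, in 1 mL potato dextrose broth or nutrient broth. Compound in methanol, 0–100 µg/mL. Incubated at 22–28 °C for 2–5 days and compared with a compound-free growth control. MIC is the lowest concentration showing no growth.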

Assay [6] concerns Rhizoctonia solani. The experiment in a line: Antifungal activity against Rhizoctonia solani assessed as inhibition of microbial growth by microtiter broth dilution method. It counts as functional. The procedure, abridged:
as §1

Assay [7] relates to Bacillus subtilis. The experiment in a line: Antibacterial activity against Bacillus subtilis subsp. subtilis assessed as inhibition of microbial growth by microtiter broth dilution method. The format is functional. The gist of the method:
as §2

In assay [8] the test system is Cladosporium cucumerinum. The experiment in a line: Antifungal activity against Cladosporium cucumerinum assessed as inhibition of microbial growth by microtiter broth dilution method. The format is functional. The gist of the method: as §1
The test system of assay [9] is Ilyonectria destructans. The experiment in a line: Antifungal activity against Ilyonectria radicicola assessed as inhibition of microbial growth by microtiter broth dilution method. The format is functional. The gist of the method: as §1
The test system of assay [10] is Candida albicans. The experiment in a line: Antifungal activity against Candida albicans assessed as inhibition of microbial growth by microtiter broth dilution method. It counts as functional. The gist of the method: as §2
In assay [11] the test system is Globisporangium ultimum. The experiment in a line: Antifungal activity against Pythium ultimum assessed as inhibition of microbial growth by microtiter broth dilution method. The format is functional. The procedure, abridged: as §1
The subject of assay [12] is Phytophthora capsici. The experiment in a line: Antifungal activity against Phytophthora capsici assessed as inhibition of microbial growth by microtiter broth dilution method. The format is functional. The procedure, abridged:
as §1

Assay [13] relates to Pyricularia grisea. The experiment in a line: Antifungal activity against Magnaporthe grisea assessed as inhibition of microbial growth by microtiter broth dilution method. The format is functional. The procedure, abridged:
(§3)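 24-well broth dilution. 10 µL of spore or cell suspension went into 1 mL potato dextrose broth or nutrient broth. Bacterial inoculum was 10⁴ CFU/mL. Compound was dissolved in methanol and tested at 0–100 μg/mL. Plates were incubated at 22–28 °C for 2–5 days against a compound-free growth control. MIC was the lowest concentration showing no growth.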

For assay [14], the system named is Colletotrichum orbiculare. The experiment in a line: […] antifungal activity against Colletotrichum orbiculare on two-leaf stage cucumber plant assessed as inhibition of anthracnose development at 100 ug/mL. The format is functional, organism-based. The gist of the method:
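Cucumber cv. Baekrokdadaki grown at 28 ± 2 °C. Compound in methanol, diluted in 0.1% Tween 20 to 10–500 µg/mL, sprayed on primary leaves 1 day before inoculation. Inoculum was 10⁶ conidia/mL in 0.05% Tween 20, followed by 24 h in a dew chamber at 28 °C. Lesions/cm² on secondary leaves counted at day 6. 6 plants/treatment, 3 replicates; Tween-only control.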

In assay [15] the test system is Ralstonia solanacearum. The experiment in a line: Antibacterial activity against Ralstonia solanacearum assessed as inhibition of microbial growth by microtiter broth dilution method. The format is functional. The gist of the method: as §3
Assay [16] deals with Botrytis cinerea. The experiment in a line: Antifungal activity against Botryotinia fuckeliana assessed as inhibition of microbial growth by microtiter broth dilution method. It counts as functional. The procedure, abridged: as §1
The subject of assay [17] is Saccharomyces cerevisiae. The experiment in a line: Antifungal activity against Saccharomyces cerevisiae assessed as inhibition of microbial growth by microtiter broth dilution method. It counts as functional. The procedure, abridged:
as §2

For assay [18], the system named is Pectobacterium carotovorum subsp. carotovorum. The experiment in a line: Antibacterial activity against Pectobacterium carotovorum subsp. carotovorum assessed as inhibition of microbial growth by microtiter broth dilution method. The format is functional. The procedure, abridged:
as §2

In assay [19] the test system is Colletotrichum orbiculare. The experiment in a line: […] antifungal activity against Colletotrichum orbiculare on […] assessed as inhibition of anthracnose development at 500 ug/mL. The format is functional, organism-based.

The structures appear in SMILES notation. Calls of active or inactive are those of the source. The rule behind the calls is not given here.

With `O=C(O)C/C=C/c1ccccc1`, the MIC in assay [1] is greater than 100 µg/mL; in [2] it was greater than 100 µg/mL; in assay [3], 3 µg/mL; in assay [4], 30 µg/mL; in assay [5] it was 10 µg/mL; in assay [6], 30 µg/mL. The MIC in assay [7] is 3 µg/mL; in assay [8], 30 µg/mL; in assay [9], 30 µg/mL; in assay [10], greater than 100 µg/mL; in [11], 0.5 µg/mL; in assay [12], 30 µg/mL. For the same molecule, the MIC in [13] is 10 µg/mL; in [15] it was 0.5 µg/mL; in assay [16], greater than 100 µg/mL; in assay [17], greater than 100 µg/mL; in assay [18] it was 1 µg/mL. The inhibition result in [14] and in assay [19] was “Active” in each case.

As to `N#Cc1c(Cl)c(Cl)c(Cl)c(C#N)c1Cl`, the inhibition entry in assay [19] is “Active”.

What is called MIC is the least concentration at which growth counts as inhibited.
